Where a SMILES comes first, the peptide text is derived from it. [ ]: non-standard residue; d: D form. NMeL = CN[C@@H](CC(C)C)C(=O)O; NMeA = CN[C@@H](C)C(=O)O

The species named for assay [1] is Rattus norvegicus. The assay is described as follows: Percent intrinsic activity was determined in rat pituitary cells. In kind it is functional, Pituitary gland cell.
Assay [2] is filed under the species Rattus norvegicus. The assay is described as follows: Compound was tested in vitro to antagonize CRF-induced release of ACTH by rat pituitary cells in culture. The assay is classed as functional, Pituitary gland cell. An outline of the steps: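 Collagenase-dispersed rat anterior pituitary cells were grown in monolayer culture for 3–5 days. Cells were then incubated for 3 h with peptide at several doses against 1 nM CRF stimulation (n = 3). ACTH secreted into the medium was measured by double-antibody RIA. Relative potencies were derived from the dose-response curves.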

As for `CCCC[C@H](NC(=O)[C@H](CCC(=O)O)NC(=O)[C@H](CC(C)C)NC(=O)[C@@H](NC(=O)[C@H](CCC(=O)O)NC(=O)[C@H](CCCN=C(N)N)NC(=O)[C@H](CC(C)C)NC(=O)[C@](C)(CC(C)C)NC(=O)[C@H](Cc1c[nH]cn1)NC(=O)[C@H](N)Cc1ccccc1)C(C)C)C(=O)N[C@@H](C)C(=O)N[C@@H](CCCN=C(N)N)C(=O)NC(C)(C)C(=O)N[C@@H](CCC(=O)O)C(=O)N[C@@H](CCC(N)=O)C(=O)N[C@@H](CC(C)C)C(=O)NC(C)(C)C(=O)N[C@@H](CCC(N)=O)C(=O)N[C@@H](CCC(N)=O)C(=O)NC(C)(C)C(=O)N[C@@H](Cc1c[nH]cn1)C(=O)N[C@@H](CO)C(=O)N[C@@H](CC(N)=O)C(=O)N[C@@H](CCCN=C(N)N)C(=O)N[C@@H](CCCCN)C(=O)N[C@@H](CC(C)C)C(=O)N[C@@H](CCCC)C(=O)N[C@@H](CCC(=O)O)C(=O)N[C@H](C(=O)N[C@H](C(N)=O)[C@@H](C)CC)[C@@H](C)CC`, the IA in the assay filed under Rattus norvegicus [1] was 23%.
Same read-out and setting: the same measure for `CCCC[C@H](NC(=O)[C@H](CCC(=O)O)NC(=O)[C@H](CC(C)C)NC(=O)[C@@H](NC(=O)[C@H](CCC(=O)O)NC(=O)[C@H](CCCN=C(N)N)NC(=O)[C@](C)(CC(C)C)NC(=O)[C@H](CC(C)C)NC(=O)[C@H](Cc1c[nH]cn1)NC(=O)[C@H](N)Cc1ccccc1)C(C)C)C(=O)N[C@@H](C)C(=O)N[C@@H](CCCN=C(N)N)C(=O)NC(C)(C)C(=O)N[C@@H](CCC(=O)O)C(=O)N[C@@H](CCC(N)=O)C(=O)N[C@@H](CC(C)C)C(=O)NC(C)(C)C(=O)N[C@@H](CCC(N)=O)C(=O)N[C@@H](CCC(N)=O)C(=O)NC(C)(C)C(=O)N[C@@H](Cc1c[nH]cn1)C(=O)N[C@@H](CO)C(=O)N[C@@H](CC(N)=O)C(=O)N[C@@H](CCCN=C(N)N)C(=O)N[C@@H](CCCCN)C(=O)N[C@@H](CC(C)C)C(=O)N[C@@H](CCCC)C(=O)N[C@@H](CCC(=O)O)C(=O)N[C@H](C(=O)N[C@H](C(N)=O)[C@@H](C)CC)[C@@H](C)CC`: 8%.
In turn, `CSCC[C@H](NC(=O)[C@H](CCC(=O)O)NC(=O)[C@H](CCCN=C(N)N)NC(=O)[C@H](CC(C)C)N(C)C(=O)[C@H](CC(C)C)NC(=O)[C@H](Cc1c[nH]cn1)NC(=O)[C@H](Cc1ccccc1)NC(=O)[C@@H](NC(=O)[C@H](CC(C)C)N(C)C(=O)[C@@H](N)CC(=O)O)[C@@H](C)O)C(=O)N[C@@H](CC(C)C)C(=O)N[C@@H](CCC(=O)O)C(=O)N[C@@H](CCSC)C(=O)N(C)[C@@H](C)C(=O)N[C@@H](CCCCN)C(=O)N[C@@H](C)C(=O)N[C@@H](CCC(=O)O)C(=O)N[C@@H](CCC(N)=O)C(=O)N(C)[C@@H](CC(C)C)C(=O)N[C@@H](C)C(=O)N[C@@H](CCC(=O)O)C(=O)N[C@@H](CCC(N)=O)C(=O)N[C@@H](C)C(=O)N(C)[C@@H](C)C(=O)N[C@@H](CC(C)C)C(=O)N[C@@H](CC(N)=O)C(=O)N[C@@H](CCCN=C(N)N)C(=O)N[C@@H](CC(C)C)C(=O)N(C)[C@@H](CC(C)C)C(=O)N[C@@H](CC(C)C)C(=O)N[C@@H](CCC(=O)O)C(=O)N[C@@H](CCC(=O)O)C(=O)N(C)[C@@H](C)C(N)=O` (H-D[NMeL]TFHL[NMeL]REMLEM[NMeA]KAEQ[NMeL]AEQA[NMeA]LNRL[NMeL]LEE[NMeA]-NH2) gave an IA in the assay filed under Rattus norvegicus [1] of 0%. The Potency in the assay listed under Rattus norvegicus [2] was determined as 0.
In the assay filed under Rattus norvegicus [1], H-DLTFHLLREMLEMAKAEQEAEQAALNRLLLEEA-NH2 registered an IA of 14%. Besides, the Potency in the assay filed under Rattus norvegicus [2] amounted to 0.12.

The values above are taken from ChEMBL document CHEMBL1126829, “Synthesis and relative potencies of new constrained CRF antagonists” (1993).
